Assay results pooled from the literature.
Lines come from different studies, so protocols differ.
Target: Cyclin-dependent kinase 7 (CDK7, Homo sapiens, UniProt P50613)

COc1ccc2c(c1)O[C@H](c1ccc(OC)c(OC)c1)C[C@@H]2NC(=O)C1(c2ccc3c(c2)OC(F)(F)O3)CC1 — remaining binding (cell-free assay, competition with immobilised ligand; 1 µM): 85%
O=C(c1ccc(Nc2ncc(Cl)c(-c3ccc(Cl)s3)n2)cc1)N1CCC(N2CCCC2)CC1 — remaining binding (binding, competition with immobilised ligand; 1 µM): 0.55%
COc1cnc(Nc2cccc(S(N)(=O)=O)c2)nc1N1CCN(c2ccccc2)C(=O)C1 — remaining binding (binding, competition with immobilised ligand; 1 µM): 73%
Cc1c(C(=O)O)cc(-c2ccc(C3CCNCC3)cc2)c2ccc(-c3ccc(C(F)(F)F)cc3)cc12 — remaining binding (binding, competition with immobilised ligand; 1 µM): 97%
FC(F)(F)Oc1cccc(-c2cnc3ccc(-c4ccncc4)nn23)c1 — remaining binding (cell-free assay, competition with immobilised ligand; 5 µM): 0.85%
Cc1cnc(Nc2ccc(C(=O)N3CCC(N4CCCC4)CC3)cc2)nc1-c1cc2ccccc2s1 — remaining binding (binding, competition with immobilised ligand; 1 µM): 2.4%
CC(C)(C)c1ccc(-c2nc(CBr)nn2-c2cccc(O)c2)cc1 — remaining binding (cell-free assay, competition with immobilised ligand; 10 µM): 89%
COc1ncc2cc3ccccc3nc2c1C#N — remaining binding (cell-free assay, competition with immobilised ligand; 5 µM): 100%
O=C(NCC1CCOCC1)c1n[nH]cc1NC(=O)c1c(F)cccc1F — remaining binding (binding, competition with immobilised ligand; 1 µM): 31%
COc1cccc(CNC(=O)c2nc3scc(COCc4ccc(C(=O)O)cc4)c3c(=O)[nH]2)c1 — remaining binding (cell-free assay, competition with immobilised ligand; 1 µM): 80.5%
N[C@@H]1CCN(c2nccc(-c3cnn4ncccc34)n2)C1 — remaining binding (binding; 1 µM): 21%
O=S(=O)(NC1CCC(c2cc(F)ccc2F)(S(=O)(=O)c2ccc(Cl)cc2)CC1)C(F)(F)F (centres unmarked) — remaining binding (cell-free assay, competition with immobilised ligand; 1 µM): 100%
C[C@@H]1CN(c2ccc3ncc(-c4ccc5[nH]nc(C6CC6)c5c4)n3n2)C[C@H](C)O1 — remaining binding (binding, competition with immobilised ligand; 50 nM): 88%
COc1ccnn2ncc(-c3ccnc(N(C)C)n3)c12 — remaining binding (binding; 1 µM): 85%
CCC(=O)N[C@@H]1CC[C@H](C(=O)N(C)c2ccc(-c3nc4ccccc4o3)cc2)C1 — remaining binding (cell-free assay, competition with immobilised ligand; 1 µM): 85%
C=CC(=O)N1CCC(C(=O)NCC(=O)N2CCN(c3nc(-c4cnc(N)nc4C(F)F)nc(N4CCOCC4)n3)CC2)CC1 — remaining binding (binding, competition with immobilised ligand; 1 µM): 94%
Nc1ncc2c(n1)-c1c([nH]c3ccc(C#CC4CC4)cc13)CCCC2 — remaining binding (binding, competition with immobilised ligand; 1 µM): 92%
CN(C)c1nccc(-c2cnc3ncccn23)n1 — remaining binding (binding; 1 µM): 29%
O=C(NCCCN1CCOCC1)c1ccc(Nc2ncc(Cl)c(-c3ccc(Cl)s3)n2)cc1 — remaining binding (binding, competition with immobilised ligand; 1 µM): 2.5%
O=C(O)[C@@H]1[C@@H](Cn2nnc3ccccc3c2=O)CC[C@H]1C(=O)c1ccc(OCCC2CCOCC2)cc1 — remaining binding (cell-free assay, competition with immobilised ligand; 1 µM): 86%
C[C@H]1CCN(c2nccc(-c3cnn4ncccc34)n2)C1 — remaining binding (binding; 1 µM): 27%
Cn1nc(C(F)(F)F)cc1-c1cnc(N2CCc3cc(S(=O)(=O)Nc4c(F)cc(Cl)cc4F)cc(N4CCCC4=O)c32)nc1 — remaining binding (cell-free assay, competition with immobilised ligand; 1 µM): 75%
CN(C)c1ncc(F)c(-c2cnn3ncccc23)n1 — remaining binding (binding; 1 µM): 78%
